# Experimental data published in the M2OR odorant receptor database.
# Key:
# Conditions in all cases: stereoisomer not certain
# UniProt A2ATE5 = target: T1, UniProt A2ATE5
# T1 sequence (whole entry): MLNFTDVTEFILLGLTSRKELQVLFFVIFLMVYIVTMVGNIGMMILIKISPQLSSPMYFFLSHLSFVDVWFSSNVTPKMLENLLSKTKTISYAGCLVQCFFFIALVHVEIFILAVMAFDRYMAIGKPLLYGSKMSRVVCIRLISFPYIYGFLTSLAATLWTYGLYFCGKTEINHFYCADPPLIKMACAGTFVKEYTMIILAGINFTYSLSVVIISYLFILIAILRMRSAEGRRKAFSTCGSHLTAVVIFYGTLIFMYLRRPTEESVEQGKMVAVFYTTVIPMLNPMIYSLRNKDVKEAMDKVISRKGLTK
# How it was run: (§1)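 Values were gathered from published papers (main text and supplementary material), with extra details requested from the original authors when needed, and checked for typos and inconsistencies. Each receptor–molecule pair is called responsive (active) if the original authors judged the measured signal statistically different from baseline, and non-responsive (inactive) otherwise. Assay methods varied by source, often transient mammalian cell-line luciferase assays. Recorded details include cell line, G-protein, co-transfected protein and tags.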
# UniProt A2AVB0 = target: T2, UniProt A2AVB0
# T2 sequence (whole entry): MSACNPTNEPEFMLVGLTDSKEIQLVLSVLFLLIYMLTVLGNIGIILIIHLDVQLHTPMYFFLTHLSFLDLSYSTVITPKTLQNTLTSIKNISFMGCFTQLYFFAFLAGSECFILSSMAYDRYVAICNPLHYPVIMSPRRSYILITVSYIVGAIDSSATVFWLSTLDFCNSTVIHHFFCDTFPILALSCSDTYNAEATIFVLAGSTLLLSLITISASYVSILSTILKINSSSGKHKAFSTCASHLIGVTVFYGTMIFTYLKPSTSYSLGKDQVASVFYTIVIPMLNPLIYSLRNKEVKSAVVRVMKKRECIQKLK
# How it was run: as §1
# UniProt E9PVX1 = target: T3, UniProt E9PVX1
# T3 sequence (whole entry): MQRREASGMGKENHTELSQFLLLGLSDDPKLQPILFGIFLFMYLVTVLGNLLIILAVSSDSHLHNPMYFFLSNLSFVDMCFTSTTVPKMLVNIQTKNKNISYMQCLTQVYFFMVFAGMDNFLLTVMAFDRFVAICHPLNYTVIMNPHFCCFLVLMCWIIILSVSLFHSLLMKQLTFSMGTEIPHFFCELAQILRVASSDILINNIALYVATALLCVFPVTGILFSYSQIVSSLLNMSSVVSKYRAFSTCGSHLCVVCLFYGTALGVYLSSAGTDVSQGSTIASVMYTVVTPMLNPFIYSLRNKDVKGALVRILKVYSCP
# How it was run: as §1
# UniProt E9PZ66 = target: T4, UniProt E9PZ66
# T4 sequence (whole entry): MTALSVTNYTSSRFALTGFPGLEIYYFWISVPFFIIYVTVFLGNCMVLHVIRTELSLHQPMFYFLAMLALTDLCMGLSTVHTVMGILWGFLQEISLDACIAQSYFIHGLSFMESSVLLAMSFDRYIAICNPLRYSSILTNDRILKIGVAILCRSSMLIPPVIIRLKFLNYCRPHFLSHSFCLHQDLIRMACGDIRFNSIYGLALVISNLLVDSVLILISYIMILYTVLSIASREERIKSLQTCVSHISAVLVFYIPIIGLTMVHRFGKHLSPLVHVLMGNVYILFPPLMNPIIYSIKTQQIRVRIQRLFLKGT
# How it was run: as §1
# UniProt E9Q4X7 = target: T5, UniProt E9Q4X7
# T5 sequence (whole entry): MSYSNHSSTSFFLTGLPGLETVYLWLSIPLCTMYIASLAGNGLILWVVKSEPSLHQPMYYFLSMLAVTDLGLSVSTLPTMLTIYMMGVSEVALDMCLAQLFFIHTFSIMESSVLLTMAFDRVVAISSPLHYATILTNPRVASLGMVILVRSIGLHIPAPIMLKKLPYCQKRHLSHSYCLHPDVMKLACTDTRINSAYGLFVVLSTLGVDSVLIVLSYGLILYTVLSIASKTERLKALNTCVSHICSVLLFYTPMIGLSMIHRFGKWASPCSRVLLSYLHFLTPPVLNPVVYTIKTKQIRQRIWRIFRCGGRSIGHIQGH
# How it was run: as §1
# UniProt E9Q546 = target: T6, UniProt E9Q546
# T6 sequence (whole entry): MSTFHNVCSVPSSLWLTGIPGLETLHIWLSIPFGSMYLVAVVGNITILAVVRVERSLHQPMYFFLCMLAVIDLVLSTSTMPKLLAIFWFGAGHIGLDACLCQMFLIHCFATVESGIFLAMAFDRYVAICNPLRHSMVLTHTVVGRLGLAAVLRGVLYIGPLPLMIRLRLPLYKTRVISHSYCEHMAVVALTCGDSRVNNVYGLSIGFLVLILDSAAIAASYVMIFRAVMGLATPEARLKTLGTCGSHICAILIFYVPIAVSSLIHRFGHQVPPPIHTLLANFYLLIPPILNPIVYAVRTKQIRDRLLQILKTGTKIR
# How it was run: as §1
# UniProt E9Q6Z7 = target: T7, UniProt E9Q6Z7
# T7 sequence (whole entry): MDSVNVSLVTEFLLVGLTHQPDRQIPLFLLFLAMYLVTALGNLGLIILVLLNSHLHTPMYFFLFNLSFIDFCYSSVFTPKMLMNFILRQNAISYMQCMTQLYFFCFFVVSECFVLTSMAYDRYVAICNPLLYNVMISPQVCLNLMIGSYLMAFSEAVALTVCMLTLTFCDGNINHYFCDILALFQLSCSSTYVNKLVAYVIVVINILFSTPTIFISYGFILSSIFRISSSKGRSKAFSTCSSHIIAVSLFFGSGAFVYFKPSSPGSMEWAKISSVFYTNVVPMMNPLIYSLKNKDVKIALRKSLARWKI
# How it was run: as §1
# UniProt E9PXN3 = target: T8, UniProt E9PXN3
# T8 sequence (whole entry): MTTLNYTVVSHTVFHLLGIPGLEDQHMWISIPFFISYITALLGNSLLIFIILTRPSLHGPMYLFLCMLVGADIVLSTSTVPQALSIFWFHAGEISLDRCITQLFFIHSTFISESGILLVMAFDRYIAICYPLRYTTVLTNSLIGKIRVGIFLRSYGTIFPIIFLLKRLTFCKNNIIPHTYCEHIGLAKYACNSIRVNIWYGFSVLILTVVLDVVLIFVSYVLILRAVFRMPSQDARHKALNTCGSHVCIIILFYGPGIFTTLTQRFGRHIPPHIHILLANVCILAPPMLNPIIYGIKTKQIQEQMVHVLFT
# How it was run: as §1
# UniProt E1BM68 = target: T9, UniProt E1BM68
# T9 sequence (whole entry): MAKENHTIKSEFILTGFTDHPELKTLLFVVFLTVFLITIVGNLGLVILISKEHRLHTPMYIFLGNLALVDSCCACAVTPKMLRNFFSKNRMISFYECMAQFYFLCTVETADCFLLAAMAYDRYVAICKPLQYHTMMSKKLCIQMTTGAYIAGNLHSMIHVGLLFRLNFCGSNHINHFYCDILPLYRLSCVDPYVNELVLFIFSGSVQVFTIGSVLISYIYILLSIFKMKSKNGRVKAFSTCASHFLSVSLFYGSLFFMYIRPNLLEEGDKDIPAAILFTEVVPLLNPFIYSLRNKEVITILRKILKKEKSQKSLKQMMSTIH
# How it was run: as §1
# UniProt E9QAT7 = target: T10, UniProt E9QAT7
# T10 sequence (whole entry): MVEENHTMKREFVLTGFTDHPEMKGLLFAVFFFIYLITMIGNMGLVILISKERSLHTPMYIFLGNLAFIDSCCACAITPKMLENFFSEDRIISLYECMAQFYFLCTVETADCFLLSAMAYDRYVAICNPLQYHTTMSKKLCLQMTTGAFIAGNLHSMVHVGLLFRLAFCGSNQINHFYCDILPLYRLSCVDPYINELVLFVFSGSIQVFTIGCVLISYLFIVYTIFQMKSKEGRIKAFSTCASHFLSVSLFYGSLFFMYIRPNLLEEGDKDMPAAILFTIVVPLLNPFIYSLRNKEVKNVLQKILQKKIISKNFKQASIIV
# How it was run: as §1
Structure (SMILES),odorant receptor agonist call (UniProt A2ATE5),odorant receptor agonist call (UniProt A2AVB0),odorant receptor agonist call (UniProt E9PVX1),odorant receptor agonist call (UniProt E9PZ66),odorant receptor agonist call (UniProt E9Q4X7),odorant receptor agonist call (UniProt E9Q546),odorant receptor agonist call (UniProt E9Q6Z7),odorant receptor agonist call (UniProt E9PXN3),odorant receptor agonist call (UniProt E1BM68),odorant receptor agonist call (UniProt E9QAT7)
CCOC(=O)CC(C)C,inactive,inactive,inactive,inactive,inactive,inactive,inactive,–,–,–
O=C(O)CCCCCBr,inactive,inactive,inactive,inactive,inactive,inactive,inactive,inactive,–,–
COc1nccnc1C,inactive,inactive,inactive,inactive,inactive,inactive,inactive,–,–,–
CCc1ccc(O)cc1,inactive,inactive,inactive,inactive,inactive,inactive,inactive,–,–,–
C1CCOCC1,inactive,inactive,inactive,inactive,inactive,inactive,inactive,–,–,–
CCc1ncc(C)nc1CC,inactive,inactive,inactive,inactive,inactive,inactive,inactive,–,active,active
Cc1ccc(C(C)C)c(O)c1,inactive,inactive,inactive,inactive,inactive,inactive,inactive,–,–,–
